How the values were obtained:
Assay type in all cases: functional
[1] = tested on: Klebsiella pneumoniae; experiment: Antibacterial activity against Klebsiella pneumoniae ATCC 13883 after 24 hrs by CLSI method; details: ATCC 13883, 24 h
Summary of the method: (§1)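 Broth microdilution in 96-well plates, using a medium of 1.75% w/v acid digest of casein and 0.15% w/v starch. Compounds came from a 10 mg/mL DMSO stock. Serial 2-fold dilutions started at 64 μg/mL, with DMSO diluted along with the compounds (0.64% final at the top concentration). Plates were incubated 24 h at 37 °C and read by visual inspection. Moxifloxacin and rifampicin were the positive controls.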

[2] = tested on: Escherichia coli; experiment: Antibacterial activity against Escherichia coli ATCC 25922 after 24 hrs by CLSI method; details: ATCC 25922, 24 h; summary of the method: as §1
[3] = tested on: Staphylococcus aureus; experiment: Antibacterial activity against Staphylococcus aureus ATCC 29213 after 24 hrs by CLSI method; details: ATCC 29213, 24 h; summary of the method: as §1
[4] = tested on: Pseudomonas aeruginosa; experiment: Antibacterial activity against Pseudomonas aeruginosa ATCC 27853 after 24 hrs by CLSI method; details: ATCC 27853, 24 h; summary of the method: as §1
[5] = tested on: L5178Y; experiment: Cytotoxicity against mouse L5178Y cells by MTT assay
Summary of the method: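 MTT viability assay on L5178Y mouse lymphoma cells, compared with untreated controls. Negative controls were media containing 0.1% ethylene glycol monomethyl ether/DMSO. Three independent experiments, each in triplicate.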

[6] = tested on: Staphylococcus aureus; experiment: Antibacterial activity against Staphylococcus aureus ATCC 700699 after 24 hrs by CLSI method; details: ATCC 700699, 24 h; summary of the method: as §1
[7] = tested on: Acinetobacter baumannii; experiment: Antibacterial activity against Acinetobacter baumannii BAA1605 after 24 hrs by CLSI method; details: BAA1605, 24 h; summary of the method: as §1
[8] = tested on: Acinetobacter baumannii; experiment: Antibacterial activity against Acinetobacter baumannii BAA747 after 24 hrs by CLSI method; details: BAA747, 24 h; summary of the method: as §1

| MIC [1] | MIC [2] | MIC [3] | MIC [4] | MIC [6] | MIC [7] | MIC [8] | SMILES | MIC [5] |
| --- | --- | --- | --- | --- | --- | --- | --- | --- |
| > 100 µM | > 100 µM | > 100 µM | > 100 µM | > 100 µM | > 100 µM | > 100 µM | Cc1c2c(c3cc(C)n([C@@H](CC(C)C)C(=O)O)c(=O)c3c1O)C[C@@H](C(C)(C)O)CO2 | > 20 µM |
| > 100 µM | > 100 µM | > 100 µM | > 100 µM | > 100 µM | > 100 µM | > 100 µM | CCC(C)[C@@H](C(=O)O)n1c(C)cc2c3c(c(C)c(O)c2c1=O)OC[C@H](C(C)(C)O)C3 (stereo partly specified) | > 20 µM |

From ChEMBL document CHEMBL4265995, “Chaetolines A and B, Pyrano[3,2- f]isoquinoline Alkaloids from Cultivation of Chaetomium sp. in the Presence of Autoclaved Pseudomonas aeruginosa” (2018)
